Measured values published in ChEMBL document CHEMBL1145518, “Potent immune-modulating and anticancer effects of NKT cell stimulatory glycolipids” (2007).
Calls of active or inactive are those of the source. The rule behind the calls is not given here.

Columns and labels:
Mus musculus [1] = experiment: Induction of IL2 secretion in BALB/c mouse serum at 2 ug, iv after 2 hrs relative to control; type: functional
How it was run: (§1)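 BALB/c mice received an i.v. injection of 100 μl of glycolipid diluted to 20 μg/ml in saline from DMSO stock, with 1% DMSO as vehicle. Serum cytokines/chemokines were measured at 2 and 18 h after injection.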

dendritic [2] = experiment: Activation of TCR in human immature dendritic cells assessed as increase in CD3epsilon phosphorylation; type: cell-based
How it was run: (§2)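 Human HeLa, HeLa-CD1d or autologous immature DCs were loaded with glycolipid at 10 μg/ml, or DMSO, for 2 h. Then 3 × 10^5 naïve CD161+/CD3+ NKT cells were added; these were bead-isolated and kept in 100 units/ml IL-2. After 5–10 min the cells were washed and lysed at 4°C. Phospho-CD3ε, ERK1/2 (Thr-185/Tyr-187) and CREB (Ser-133) were read by Luminex bead assay as median fluorescence normalized to total protein, expressed as fold over 1% DMSO.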

[3] = Induction of IFN-gamma secretion in human CD161+ CD3+ NKT cells at 10 ug/ml after 18 hrs relative to basal level; type: functional
How it was run: (§3)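 Human Vα24i NKT cell lines were expanded for 10 days on irradiated (3,000 rad) autologous immature DCs with 10 units/ml IL-2. The cells (1 × 10^5) were cocultured with 5 × 10^4 irradiated immature CD14+ DCs plus glycolipid at 10 μg/ml. Supernatants were collected at 18 h and read on a 22-plex Luminex bead panel. Triplicates, mean ± SD.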

[4] = Induction of IL6 secretion in human CD161+ CD3+ NKT cells at 10 ug/ml after 18 hrs relative to basal level; type: functional; how it was run: as §3
Mus musculus [5] = experiment: Induction of IL3 secretion in BALB/c mouse serum at 2 ug, iv after 2 hrs relative to control; type: functional; how it was run: as §1
[6] = Induction of RANTES secretion in human CD161+ CD3+ NKT cells at 10 ug/ml after 18 hrs relative to basal level; type: functional; how it was run: as §3
4T1 = experiment: Antitumor activity in mouse 4T1 cells xenografted BALB/c mouse assessed as suppression of tumor growth at 2 ug, iv; type: functional, cell-based
How it was run: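 BALB/c mice (n = 6) were inoculated s.c. with 4T1 breast cancer cells. From day 3 they were treated i.v. with glycolipid or vehicle twice weekly for 4 weeks. Tumor volume was recorded every 3 days for 1 month, and survival was monitored up to 54 days.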

[7] = Induction of IL13 secretion in human CD161+ CD3+ NKT cells at 10 ug/ml after 18 hrs relative to basal level; type: functional; how it was run: as §3
HeLa [8] = experiment: Activation of TCR in human HeLa cells overexpressing CD1d assessed as increase in CREB phosphorylation; type: cell-based; how it was run: as §2
dendritic [9] = experiment: Activation of TCR in human immature dendritic cells assessed as increase in ERK1/2 phosphorylation; type: cell-based; how it was run: as §2
[10] = Induction of IL15 secretion in human CD161+ CD3+ NKT cells at 10 ug/ml after 18 hrs relative to basal level; type: functional; how it was run: as §3
Mus musculus [11] = experiment: Induction of MIPbeta secretion in BALB/c mouse serum at 2 ug, iv after 2 hrs relative to control; type: functional; how it was run: as §1
Mus musculus [12] = experiment: Induction of IL6 secretion in BALB/c mouse serum at 2 ug, iv after 2 hrs relative to control; type: functional; how it was run: as §1
[13] = Induction of IL4 secretion in human CD161+ CD3+ NKT cells at 10 ug/ml after 18 hrs relative to basal level; type: functional; how it was run: as §3
[14] = Induction of IL12p70 secretion in human CD161+ CD3+ NKT cells at 10 ug/ml after 18 hrs relative to basal level; type: functional; how it was run: as §3
[15] = Induction of IL2 secretion in human CD161+ CD3+ NKT cells at 10 ug/ml after 18 hrs relative to basal level; type: functional; how it was run: as §3
Mus musculus [16] = experiment: Induction of IL12p40 secretion in BALB/c mouse serum at 2 ug, iv after 18 hrs relative to control; type: functional; how it was run: as §1
Mus musculus [17] = experiment: Increase in CD8/CD4 T cell ratio in BALB/c mouse at 2 ug, iv after 72 hrs by flow cytometry; type: functional, organism-based
[18] = Induction of TNFalpha secretion in human CD161+ CD3+ NKT cells at 10 ug/ml after 18 hrs relative to basal level; type: functional; how it was run: as §3
[19] = Induction of IL12p40 secretion in human CD161+ CD3+ NKT cells at 10 ug/ml after 18 hrs relative to basal level; type: functional; how it was run: as §3
Mus musculus [20] = experiment: Induction of GM-CSF secretion in BALB/c mouse serum at 2 ug, iv after 2 hrs relative to control; type: functional; how it was run: as §1
dendritic [21] = experiment: Activation of TCR in human immature dendritic cells assessed as increase in CREB phosphorylation; type: cell-based; how it was run: as §2
HeLa [22] = experiment: Activation of TCR in human HeLa cells overexpressing CD1d assessed as increase in ERK1/2 phosphorylation; type: cell-based; how it was run: as §2
Mus musculus [23] = experiment: Activation of B cells in BALB/c mouse at 2 ug, iv after 72 hrs by flow cytometry; type: functional, organism-based
[24] = Induction of MIPalpha secretion in human CD161+ CD3+ NKT cells at 10 ug/ml after 18 hrs relative to basal level; type: functional; how it was run: as §3
Mus musculus [25] = experiment: Induction of IL10 secretion in BALB/c mouse serum at 2 ug, iv after 18 hrs relative to control; type: functional; how it was run: as §1
[26] = Induction of MCP1 secretion in human CD161+ CD3+ NKT cells at 10 ug/ml after 18 hrs relative to basal level; type: functional; how it was run: as §3
Mus musculus [27] = experiment: Induction of KC secretion in BALB/c mouse serum at 2 ug, iv after 2 hrs relative to control; type: functional; how it was run: as §1
Mus musculus [28] = experiment: Induction of MCP1 secretion in BALB/c mouse serum at 2 ug, iv after 2 hrs relative to control; type: functional; how it was run: as §1
[29] = Induction of IL10 secretion in human CD161+ CD3+ NKT cells at 10 ug/ml after 18 hrs relative to basal level; type: functional; how it was run: as §3
HeLa [30] = experiment: Activation of TCR in human HeLa cells overexpressing CD1d assessed as increase in CD3epsilon phosphorylation; type: cell-based; how it was run: as §2
[31] = Induction of GM-CSF secretion in human CD161+ CD3+ NKT cells at 10 ug/ml after 18 hrs relative to basal level; type: functional; how it was run: as §3
NKT = experiment: Stimulation of cell expansion of human invariant CD161+/ Valpha24+/ CD56+/ CD3+ NKT cells by flow cytometry method; type: functional, cell-based
How it was run: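 CD56+ NK/NKT mixtures (2 × 10^6) were isolated from human leukopaks with anti-CD56 microbeads. They were cocultured with 4 × 10^5 autologous immature CD14+ DCs pulsed with glycolipid at 3 μg/ml, or with 0.3% DMSO, on day 2 for 18 h. Suspension cells were then transferred and kept in 100 units/ml IL-2 with fresh medium every 3 days. On day 9, CD161+/Vα24TCR+ cells were gated by flow cytometry and total Vα24i NKT cells counted. Triplicates, mean ± SD.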

TC1 = experiment: Antitumor activity in TC1 cells xenografted C57BL/6 mouse assessed as suppression of tumor growth at 2 ug, iv; type: functional, cell-based
How it was run: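 C57BL/6 mice (n = 5/group) were inoculated i.v. with TC-1 lung cancer cells. They were then treated i.v. with 2 μg glycolipid per mouse, or 100 μl of 1% DMSO, twice weekly for 4 weeks. Kaplan–Meier survival and body weight were followed, with tumor-free mice as an additional control.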

[32] = Induction of IL3 secretion in human CD161+ CD3+ NKT cells at 10 ug/ml after 18 hrs relative to basal level; type: functional; how it was run: as §3
[33] = Induction of IL8 secretion in human CD161+ CD3+ NKT cells at 10 ug/ml after 18 hrs relative to basal level; type: functional; how it was run: as §3
Mus musculus [34] = experiment: Induction of IL1-beta secretion in BALB/c mouse serum at 2 ug, iv after 18 hrs relative to control; type: functional; how it was run: as §1
Mus musculus [35] = experiment: Induction of RANTES secretion in BALB/c mouse serum at 2 ug, iv after 2 hrs relative to control; type: functional; how it was run: as §1
Mus musculus [36] = experiment: Induction of IL4 secretion in BALB/c mouse serum at 2 ug, iv after 2 hrs relative to control; type: functional; how it was run: as §1
Mus musculus [37] = experiment: Induction of IFN-gamma secretion in BALB/c mouse serum at 2 ug, iv after 18 hrs relative to control; type: functional; how it was run: as §1
Mus musculus [38] = experiment: Induction of TNFalpha secretion in BALB/c mouse serum at 2 ug, iv after 18 hrs relative to control; type: functional; how it was run: as §1
Mus musculus [39] = experiment: Induction of IL13 secretion in BALB/c mouse serum at 2 ug, iv after 2 hrs relative to control; type: functional; how it was run: as §1
Mus musculus [40] = experiment: Induction of IL12p70 secretion in BALB/c mouse serum at 2 ug, iv after 18 hrs relative to control; type: functional; how it was run: as §1

SMILES: CCCCCCCCCCCCCC[C@@H](O)[C@@H](O)[C@H](CO[C@H]1O[C@H](CO)[C@H](O)[C@H](O)[C@H]1O)NC(=O)CCCCCCCc1ccccc1
- Activity (Mus musculus [1]): 70.3
- Activity (dendritic [2]): 21.3
- Activity [3]: 6.4
- Activity [4]: 2.2
- Activity (Mus musculus [5]): 2.4
- Activity [6]: 1.7
- Activity (4T1): Active
- Activity [7]: 1.7
- Activity (HeLa [8]): 117
- Activity (dendritic [9]): 48.3
- Activity [10]: 2.8
- Activity (Mus musculus [11]): 3.8
- Activity (Mus musculus [12]): 2.8
- Activity [13]: 2.6
- Activity [14]: 4.7
- Activity [15]: 6.1
- Activity (Mus musculus [16]): 3.8
- Activity (Mus musculus [17]): Active
- Activity [18]: 8.1
- Activity [19]: 2.3
- Activity (Mus musculus [20]): 2.9
- Activity (dendritic [21]): 204
- Activity (HeLa [22]): 14.6
- Activity (Mus musculus [23]): Active
- Activity [24]: 3.3
- Activity (Mus musculus [25]): 1.3
- Activity [26]: 1
- Activity (Mus musculus [27]): 11
- Activity (Mus musculus [28]): 19.4
- Activity [29]: 2.3
- Activity (HeLa [30]): 10
- Activity [31]: 6.7
- Activity (NKT): Active
- Activity (TC1): Active
- Activity [32]: 4.2
- Activity [33]: 1.8
- Activity (Mus musculus [34]): 4.7
- Activity (Mus musculus [35]): 2.3
- Activity (Mus musculus [36]): 53.1
- Activity (Mus musculus [37]): 48.3
- Activity (Mus musculus [38]): 22.4
- Activity (Mus musculus [39]): 10.9
- Activity (Mus musculus [40]): 2.6

SMILES: CCCCCCCCCCCCCC[C@@H](O)[C@@H](O)[C@H](CO[C@H]1O[C@H](CO)[C@H](O)[C@H](O)[C@H]1O)NC(=O)CCCCCCCCCCCCC
- Activity (Mus musculus [1]): 14
- Activity [3]: 2.7
- Activity [4]: 1.9
- Activity (Mus musculus [5]): 1.5
- Activity [6]: 2
- Activity [7]: 1.9
- Activity [10]: 2.4
- Activity (Mus musculus [11]): 1.5
- Activity (Mus musculus [12]): 1.5
- Activity [13]: 2.8
- Activity [14]: 1.6
- Activity [15]: 1.8
- Activity (Mus musculus [16]): 0.9
- Activity (Mus musculus [17]): Active
- Activity [18]: 3
- Activity [19]: 1.7
- Activity (Mus musculus [20]): 1.6
- Activity (Mus musculus [23]): Active
- Activity [24]: 3.5
- Activity (Mus musculus [25]): 5.4
- Activity [26]: 1.4
- Activity (Mus musculus [27]): 3.9
- Activity (Mus musculus [28]): 2.6
- Activity [29]: 1.9
- Activity [31]: 3
- Activity (NKT): Active
- Activity [32]: 1.7
- Activity [33]: 2.2
- Activity (Mus musculus [34]): 2.4
- Activity (Mus musculus [35]): 0.9
- Activity (Mus musculus [36]): 26.2
- Activity (Mus musculus [37]): 43.8
- Activity (Mus musculus [38]): 2
- Activity (Mus musculus [39]): 0.9
- Activity (Mus musculus [40]): 3.5
